Results from ChEMBL document CHEMBL1157252, “Antibacterial galloylated alkylphloroglucinol glucosides from myrtle (Myrtus communis)” (2006).
≈ marks a conversion by molar mass, not a printed value. Calls of active or inactive are those of the source. The calls are words filed in the database; no cut-off is given here.

Key:
[1] = tested on: Staphylococcus aureus; experiment: Antibacterial activity against methicillin-susceptible Staphylococcus aureus ATCC 25923 after 18 hrs by microtiter plate method; format: functional; details: for MIC: ATCC 25923, 18 h
Procedure, shortened: (§1)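 Broth microdilution MIC. Strains were grown on nutrient agar for 24 h at 37 °C. Inoculum was made to the 0.5 McFarland standard in normal saline and diluted to a final 5 × 10^5 cfu/mL. Plates were incubated for 18 h at 37 °C. MIC was taken as the lowest concentration with no observed growth, determined in duplicate.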

[2] = tested on: Staphylococcus aureus; experiment: Antibacterial activity against multidrug-resistant Staphylococcus aureus SA-1199B overexpressing NorA efflux transporter after 18 hrs by microtiter plate method; format: functional; procedure, shortened: as §1
[3] = tested on: Staphylococcus aureus; experiment: Antibacterial activity against Staphylococcus aureus RN4220 expressing MsrA efflux transporter after 18 hrs by microtiter plate method; format: functional; details: for MIC: RN4220, 18 h; procedure, shortened: as §1
[4] = tested on: Staphylococcus aureus; experiment: Antibacterial activity against methicillin-resistant Staphylococcus aureus XU212 expressing TetK efflux pump and MecA after 18 hrs by microtiter plate method; format: functional; procedure, shortened: as §1
[5] = tested on: Staphylococcus aureus; experiment: Antibacterial activity against epidemic methicillin-resistant Staphylococcus aureus 15 expressing MecA after 18 hrs by microtiter plate method; format: functional; procedure, shortened: as §1
[6] = tested on: Staphylococcus aureus; experiment: Antibacterial activity against multidrug-resistant Staphylococcus aureus SA-1199B overexpressing NorA efflux transporter at 256 ug/mL after 18 hrs by microtiter plate method; format: functional, organism-based
[7] = tested on: Staphylococcus aureus; experiment: Antibacterial activity against epidemic methicillin-resistant Staphylococcus aureus 15 expressing MecA at 256 ug/mL after 18 hrs by microtiter plate method; format: functional, organism-based
[8] = tested on: Staphylococcus aureus; experiment: Antibacterial activity against Staphylococcus aureus RN4220 expressing MsrA efflux transporter at 256 ug/mL after 18 hrs by microtiter plate method; format: functional, organism-based
Procedure, shortened: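 Strain pre-grown on nutrient agar for 24 h at 37 °C. Inoculum matched to the 0.5 McFarland standard in normal saline and diluted to a final 5 × 10^5 cfu/mL in microtiter wells. Plates incubated 18 h at 37 °C. MIC taken as the lowest concentration with no bacterial growth, determined in duplicate.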

[9] = tested on: Staphylococcus aureus; experiment: Antibacterial activity against methicillin-resistant Staphylococcus aureus XU212 expressing TetK efflux pump and MecA at 256 ug/mL after 18 hrs by microtiter plate method; format: functional, organism-based

| SMILES | MIC [1] | MIC [2] | MIC [3] | MIC [4] | MIC [5] | Activity [6] | Activity [7] | Activity [8] | Activity [9] | further results |
| --- | --- | --- | --- | --- | --- | --- | --- | --- | --- | --- |
| CCn1cc(C(=O)O)c(=O)c2cc(F)c(N3CCNCC3)cc21 [NORFLOXACIN] | 1 µg/mL (≈ 3.13 µM) | 32 µg/mL (≈ 100 µM) | 2 µg/mL (≈ 6.26 µM) | 4 µg/mL (≈ 12.5 µM) | 0.5 µg/mL (≈ 1.57 µM) |  |  |  |  |  |
| CC(C)C[C@]1(O)C(=O)C(C)(C)C(=O)C(C)(C)[C@@H]1O[C@@H]1O[C@H](COC(=O)c2cc(O)c(O)c(O)c2)[C@@H](O)[C@H](O)[C@H]1O [GALLOMYRTUCOMMULONE A] | 128 µg/mL (≈ 224 µM) | 256 µg/mL (≈ 449 µM) | 128 µg/mL (≈ 224 µM) | 256 µg/mL (≈ 449 µM) | 128 µg/mL (≈ 224 µM) |  |  |  |  |  |
| CC(C)=C[C@@]1(O)C(=O)C(C)(C)C(=O)C(C)(C)[C@@H]1O[C@@H]1O[C@H](COC(=O)c2cc(O)c(O)c(O)c2)[C@@H](O)[C@H](O)[C@H]1O |  |  |  |  |  | inactive | inactive | inactive | inactive |  |
| CC(C)=C[C@]1(O)C(=O)C(C)(C)C(=O)C(C)(C)[C@@H]1O[C@@H]1O[C@H](COC(=O)c2cc(O)c(O)c(O)c2)[C@@H](O)[C@H](O)[C@H]1O |  |  |  |  |  | inactive | inactive | inactive | inactive |  |
| CC(C)CC1(O)C(=O)C(C)(C)C(O[C@@H]2O[C@H](COC(=O)c3cc(O)c(O)c(O)c3)[C@@H](O)[C@H](O)[C@H]2O)C(C)(C)C1=O (stereo partly drawn) [GALLOMYRTUCOMMULONE B] | 64 µg/mL (≈ 112 µM) | 128 µg/mL (≈ 224 µM) | 128 µg/mL (≈ 224 µM) | 128 µg/mL (≈ 224 µM) | 128 µg/mL (≈ 224 µM) |  |  |  |  |  |
| CC1(C)C=C2C(=O)C(C)(C)C(=O)C(C)(C)C2(O)OO1 (stereo not drawn) |  |  |  |  |  |  |  |  |  | Activity [1]: inactive; Activity [2]: inactive; Activity [3]: inactive; Activity [4]: inactive; Activity [5]: inactive |
